The values that follow come from ChEMBL document CHEMBL1817651, “Neuroprotective effects of linarin through activation of the PI3K/Akt pathway in amyloid-β-induced neuronal cell death” (2011).

Active and inactive are the calls of the source. The rule behind the calls is not given here.

The subject of experiment [1] is PC-12. As to the kind of experiment: Cytoprotective activity in amyloid beta-induced apoptosis in rat PC12 cells at 1 uM administered 1 hr prior to amyloid beta challenge measured after 24 hrs by using Annexin V/PI staining based flow cytometric analysis. In kind it is functional. The essentials: (§1)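 Cells were stained with Annexin V-FITC/PI for 15 min in the dark at room temperature and analysed by flow cytometry. Annexin+/PI− cells were scored early apoptotic and double-positive cells late apoptotic. Mean ± SD of triplicate independent experiments.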
Background: In flow cytometry, cells or beads pass a laser one at a time.

The target of experiment [2] is Glycogen synthase kinase-3 beta (Rattus norvegicus) (UniProt P18266). As to the kind of experiment: Increase in GSK3 beta phosphorylation at Ser9 in amyloid beta-induced rat PC12 cells at 0.1 to 10 uM administered 1 hrs prior to amyloid beta challenge measured after 24 hrs by Western blotting pretreated with PI3K inhibitor LY294002 before compound addition. In kind it is cell-based. As to conditions: PC-12. A digest of the protocol: (§2)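 Lysates (20 or 30 µg) were run on 12% SDS-PAGE and immunoblotted for pSer9 GSK-3β and total GSK-3β (1:1000), with β-actin or GAPDH as loading control. Blots shown represent three independent experiments.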
Glycogen synthase kinase-3 beta (Rattus norvegicus), sequence (P18266 whole entry, looked up): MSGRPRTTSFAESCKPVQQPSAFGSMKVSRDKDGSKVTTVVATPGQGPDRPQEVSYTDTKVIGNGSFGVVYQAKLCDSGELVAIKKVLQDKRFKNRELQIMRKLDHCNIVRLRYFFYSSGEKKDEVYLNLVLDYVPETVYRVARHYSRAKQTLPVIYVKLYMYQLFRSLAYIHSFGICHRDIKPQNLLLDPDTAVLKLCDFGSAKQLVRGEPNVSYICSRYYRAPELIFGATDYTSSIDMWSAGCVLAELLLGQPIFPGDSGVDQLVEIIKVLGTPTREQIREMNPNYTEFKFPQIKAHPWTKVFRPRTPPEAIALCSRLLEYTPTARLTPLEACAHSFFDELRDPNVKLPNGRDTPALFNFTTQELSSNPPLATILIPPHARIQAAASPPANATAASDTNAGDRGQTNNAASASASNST
(In general: In western blotting, separated proteins are transferred to a membrane and probed.)

Experiment [3] concerns PC-12. As to the kind of experiment: Cytoprotective activity in amyloid beta-induced apoptosis in rat PC12 cells administered 1 hr prior to amyloid beta challenge measured after 24 hrs by using Annexin V/PI staining based flow cytometric analysis. Type of experiment: functional, cell-based. The essentials: as §1
Experiment [4] relates to PC-12. As to the kind of experiment: Cytoprotective activity in amyloid beta-induced apoptosis in rat PC12 cells at 10 uM administered 1 hr prior to amyloid beta challenge measured after 24 hrs by using Annexin V/PI staining based flow cytometric analysis. Type of experiment: functional. A digest of the protocol: as §1
Experiment [5] deals with Glycogen synthase kinase-3 beta (Rattus norvegicus) (UniProt P18266). As to the kind of experiment: Increase in GSK3 beta phosphorylation at Ser9 in amyloid beta-induced rat PC12 cells at 0.1 to 10 uM administered 1 hrs prior to amyloid beta challenge measured after 24 hrs by Western blotting. Type of experiment: cell-based. As to conditions: PC-12. The essentials: as §2

Experiment [6] relates to PC-12. As to the kind of experiment: Neuroprotective activity in amyloid beta-induced cytotoxicity in rat PC12 cells assessed as cell viability pretreated 1 hrs prior to amyloid beta challenge measured after 24 hrs by MTT assay. In kind it is functional, cell-based. The essentials:
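PC12 cells at 0.5 × 10^4 per well, serum-starved 12 h, then pretreated 1 h with 0.1, 1.0 or 10 µM. Viability was read by MTT (5 mg/ml, 4 h, 37 °C), with formazan dissolved in DMSO and A570 measured. Mean ± SD of triplicate experiments.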
On the technique in general: Tetrazolium assays rely on reduction of a dye to a coloured formazan, in cell work by metabolically active cells.

In experiment [7] the target is T1, Acetylcholinesterase (Rattus norvegicus) (UniProt P37136).
T1 sequence (whole entry): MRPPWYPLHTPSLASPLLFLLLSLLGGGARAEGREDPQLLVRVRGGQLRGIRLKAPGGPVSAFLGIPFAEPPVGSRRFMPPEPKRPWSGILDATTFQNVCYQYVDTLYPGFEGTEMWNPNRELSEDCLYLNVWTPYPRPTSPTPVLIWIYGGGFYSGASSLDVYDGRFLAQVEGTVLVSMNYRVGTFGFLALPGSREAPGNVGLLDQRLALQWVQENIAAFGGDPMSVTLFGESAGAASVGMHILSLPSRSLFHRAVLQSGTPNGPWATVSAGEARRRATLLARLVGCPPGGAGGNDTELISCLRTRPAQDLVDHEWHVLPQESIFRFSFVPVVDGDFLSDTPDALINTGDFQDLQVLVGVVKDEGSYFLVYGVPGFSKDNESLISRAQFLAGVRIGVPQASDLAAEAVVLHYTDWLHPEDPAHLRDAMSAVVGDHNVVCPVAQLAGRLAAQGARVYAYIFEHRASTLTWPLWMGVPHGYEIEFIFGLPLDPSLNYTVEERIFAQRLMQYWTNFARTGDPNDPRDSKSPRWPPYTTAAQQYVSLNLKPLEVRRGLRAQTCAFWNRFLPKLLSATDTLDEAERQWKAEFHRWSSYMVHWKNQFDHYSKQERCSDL
As to the kind of experiment: Inhibition of AChE activity in amyloid beta25-35-induced rat PC12 cells at 0.1 to 10 uM, 1 hrs prior to induction after 24 hrs by Ellman assay. In kind it is cell-based. As to conditions: PC-12. The essentials: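 Rat PC12 cells in DMEM/10% FBS, serum-starved 12 h, were pretreated 1 h, then exposed 24 h to 30 µM Aβ25-35 (1 mM in water, pre-aggregated 72 h at 37 °C). Lysates were made in high ionic strength buffer (1 M NaCl, Triton X-100, EDTA) and spun 12,000 rpm 20 min at 4 °C. AChE activity in the supernatant was read by Ellman method; three independent experiments.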

The subject of experiment [8] is PC-12. As to the kind of experiment: Neuroprotective effect against amyloid beta-induced rat PC12 cells assessed as increase of Bcl-2 expression at 0.1 to 10 uM administered 1 hrs prior to amyloid beta challenge measured after 24 hrs by Western blotting pretreated with PI3K inhibitor LY294002 before compound addition. Type of experiment: functional, cell-based. A digest of the protocol:
(§3)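 Lysates (20 or 30 µg) were separated on 12% gels, blotted and probed with anti-Bcl-2 (1:200), with β-actin or GAPDH as loading control. Detection was by ECL.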

The target in experiment [9] is RAC-alpha serine/threonine-protein kinase (Rattus norvegicus) (UniProt P47196). The experiment can be described thus: Induction of PIK3-mediated Akt phosphorylation in amyloid beta-induced rat PC12 cells at 10 uM, treated 1 hrs prior to amyloid beta challenge measured after 24 hrs by Western blotting in presence of PI3K inhibitor LY294002 before compound addition. To be noted: PC-12. In kind it is cell-based. The essentials:
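Lysates (20 or 30 µg) were run on 12% SDS-PAGE and immunoblotted for p-Akt and total Akt (1:1000) with ECL detection. Densitometry, mean ± SD of triplicate experiments.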

In experiment [10] the test system is PC-12. The experiment can be described thus: Inhibition of amyloid beta-induced apoptosis in rat PC12 cells assessed as decrease in caspase-3 dependent cleavage of Ac-DEVD-pNA administered 1 hr prior to amyloid beta challenge measured after 24 hrs by spectrophotometric analysis. Type of experiment: functional, cell-based. The essentials: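 Released pNA was read at 405 nm. Activity was normalised to protein and expressed as fold over control cells. Mean ± SD of triplicate experiments.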

Experiment [11] relates to PC-12. As to the kind of experiment: Neuroprotective effect against amyloid beta-induced apoptosis in rat PC12 cells assessed as upregulation of PI3K-mediated Akt phosphorylation administered 1 hr prior to amyloid beta challenge measured after 24 hrs by Western blotting. In kind it is functional, cell-based. A digest of the protocol:
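Lysate protein (20 or 30 µg) was run on 12% SDS-PAGE and blotted to nitrocellulose. Blots were probed for p-Akt Ser473 and total Akt (1:1000), with β-actin or GAPDH as loading control, and detected by ECL. Densitometry, mean ± SD, triplicate.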

Experiment [12] relates to PC-12. The experiment can be described thus: Neuroprotective activity in amyloid beta-induced rat PC12 cells assessed as increase of Bcl-2 expression at 0.1 to 10 uM administered 1 hrs prior to amyloid beta challenge measured after 24 hrs by Western blotting. Type of experiment: functional, cell-based. The essentials: as §3
Experiment [13] has as its system PC-12. The experiment can be described thus: Cytoprotective activity in amyloid beta-induced apoptosis in rat PC12 cells at 0.1 uM administered 1 hr prior to amyloid beta challenge measured after 24 hrs by using Annexin V/PI staining based flow cytometric analysis. Type of experiment: functional. The essentials: as §1
Experiment [14] concerns PC-12. As to the kind of experiment: Inhibition of amyloid beta-induced mitochondrial dysfunction in rat PC12 cells at 0.1 to 10 uM administered 1 hr prior to amyloid beta challenge measured after 24 hrs using JC1 fluorescent dye based flow cytometeric analysis. Type of experiment: functional, cell-based. The essentials:
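Cells were loaded with JC-1 for 20 min at 37 °C, pelleted at 600g, resuspended in PBS and analysed by flow cytometry on FL1 (525 nm) and FL2 (575 nm). Membrane potential was expressed as the green/red fluorescence ratio. Mean ± SD, triplicate.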

RAC-alpha serine/threonine-protein kinase (Rattus norvegicus), sequence (P47196 whole entry): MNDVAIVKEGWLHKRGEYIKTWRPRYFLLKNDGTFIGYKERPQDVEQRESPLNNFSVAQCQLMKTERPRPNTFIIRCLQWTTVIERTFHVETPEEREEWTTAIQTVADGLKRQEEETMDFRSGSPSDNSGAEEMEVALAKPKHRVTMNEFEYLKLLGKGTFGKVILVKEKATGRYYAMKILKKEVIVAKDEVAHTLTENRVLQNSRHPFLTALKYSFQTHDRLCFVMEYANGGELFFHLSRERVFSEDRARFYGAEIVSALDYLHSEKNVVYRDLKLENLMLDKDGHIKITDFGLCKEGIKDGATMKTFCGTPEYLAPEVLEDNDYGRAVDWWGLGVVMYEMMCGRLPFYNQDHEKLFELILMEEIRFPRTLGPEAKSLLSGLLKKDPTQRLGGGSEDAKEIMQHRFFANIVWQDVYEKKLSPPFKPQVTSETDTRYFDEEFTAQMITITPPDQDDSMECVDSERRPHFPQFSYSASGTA

With `COc1ccc(-c2cc(=O)c3c(O)cc(O[C@@H]4O[C@H](CO[C@@H]5O[C@@H](C)[C@H](O)[C@@H](O)[C@H]5O)[C@@H](O)[C@H](O)[C@H]4O)cc3o2)cc1` [ACACIIN], the Activity in the experiment with PC-12 [1] was 11.57%; in the experiment on PC-12 [3], “Dose-dependent effect”; with PC-12 [4], 7.32%; with PC-12 [6] it was “Dose-dependent effect”; with PC-12 [13], 20.52%. Further, the outcome (in experiment [2]; in the experiment on PC-12 [8]; in experiment [9]) was inactive. Besides, the result (in [5]; in the experiment with PC-12 [11]; in the experiment with PC-12 [12]) was Active. The inhibition entry (in experiment [7]; in the experiment on PC-12 [14]) was “Active” in each case. Moreover, the inhibition result in the experiment with PC-12 [10] is “Dose-dependent effect”.
